From PubChem
KCNK9 inh – KCNK9 potassium channel inhibitors, primary screen, HEK293 cells, thallium flux | Potassium channel subfamily K member 9 (Homo sapiens), Q9NPC2 | B-score at 10 µM | 310,000 tested, 1.2% active | FluxOR thallium flux fluorescence; hits give low values;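 active = ratio B-score over 3 SD below the library mean, with starting fluorescence within 5 SD of its mean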;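 also: negative B-score means less thallium flux so channel inhibition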
hERG rescue – hERG rescue from dofetilide block, primary screen, cell-based, CHO-hERG, FluxOR thallium flux, dofetilide IC70; 310,000 tested, 0.51% active; activation (rescue from dofetilide block), less the hit threshold, % at 10 µM; AID 1511, 2009; dofetilide IC70 present;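 active = activation above the mean of controls blocked by dofetilide plus 5 SD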;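 also: thallium influx through hERG after potassium depolarization seen as dye fluorescence rise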
Kir21 block – inhibitors of mouse Kir2.1 inward-rectifier potassium channel. B-score at 10 µM. Inward rectifier potassium channel 2 (Mus musculus), P35561. 310,000 tested, 0.85% active. HEK293-Kir2.1, FluxOR thallium flux fluorescence; hits give low values;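 active = fluorescence ratio B-score at or below minus 3 SD of library scores, with starting-brightness B-score within 2 SD, cut at about -4.2 in these data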;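 also: channel flux triggered by added potassium and thallium sulfate stimulus; B-score of peak minus minimum fluorescence over baseline after thallium stimulus; more negative B-score means stronger Kir2.1 block with less thallium influx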
Target sequence (P35561 whole entry, looked up): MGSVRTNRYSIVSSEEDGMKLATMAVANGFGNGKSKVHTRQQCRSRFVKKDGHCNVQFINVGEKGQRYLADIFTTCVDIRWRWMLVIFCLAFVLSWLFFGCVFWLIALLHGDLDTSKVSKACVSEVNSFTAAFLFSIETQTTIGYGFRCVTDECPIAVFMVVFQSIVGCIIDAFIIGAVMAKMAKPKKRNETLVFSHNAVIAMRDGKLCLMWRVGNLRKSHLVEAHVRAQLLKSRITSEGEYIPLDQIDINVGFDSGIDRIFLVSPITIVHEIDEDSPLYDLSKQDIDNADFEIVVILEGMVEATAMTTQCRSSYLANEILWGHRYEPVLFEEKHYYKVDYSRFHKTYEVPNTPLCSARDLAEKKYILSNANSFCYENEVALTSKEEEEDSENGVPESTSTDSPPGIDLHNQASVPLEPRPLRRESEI
KCNQ1 act – potentiators or activators of KCNQ1 channel, primary screen, cell-based, thallium flux, high-throughput | 310,000 tested, 0.35% active | CHO-K1 KCNQ1, thallium flux FluxOR fluorescence; hits give high values | Potassium voltage-gated channel subfamily KQT member 1 (Homo sapiens), P51787 | B-score at 10 µM;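 active = fluorescence ratio B-score, a plate-corrected score, at least three library SD, with initial intensity B-score within 5 SD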
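assay system = CHO-K1 cells stably expressing KCNQ1 | medium = assay buffer, equal DMSO in all wells | timing = 37 °C overnight plating, 90-min dark dye load, 20-min compound pretreatment | measured by = kinetic FluxOR thallium fluorescence, 10-s 1-Hz baseline, 110-s post-stimulus read | measure = fluorescence change relative to baseline, converted to B score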
KCNK3 block – human KCNK3 channel inhibitors, primary screen, CHO cells, FluxOR thallium flux, B-score; B-score at 10 µM; Potassium channel subfamily K member 3 (Homo sapiens), O14649; FluxOR fluorescence; hits give low values; 340,000 tested, 0.84% active;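 active = B-score under library mean minus 4 SD, starting fluorescence ratio at most library mean plus 5 SD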;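 also: more negative B-score means stronger inhibition of thallium flux through KCNK3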
KCNQ1 inh – inhibitors of human KCNQ1 channel, primary screen, cell-based, thallium flux, high-throughput. CHO-K1 KCNQ1, FluxOR thallium flux fluorescence; hits give high values. B-score at 10 µM. 310,000 tested, 1.3% active. AID 2642, 2010;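 active = compounds whose thallium flux B-score, printed positive for inhibition, exceeds three library SD while starting fluorescence stays within three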;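 also: channel opened by potassium depolarization with thallium stimulus after 20 min compound exposure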
A number is an active result; 0 = inactive; - = not tested or not shown. The list is not random: actives were taken first. Their share in the collection is about 3.8%.

SMILES | KCNK9 inh | hERG rescue | Kir21 block | KCNQ1 act | KCNK3 block | KCNQ1 inh
N/C(=N\OC(=O)CC(c1ccccc1)c1ccccc1)c1cccnc1 | 0 | 4.6 | 0 | 0 | 0 | 0
CCOC(=O)c1cc(=O)n2nc(-c3ccc(C)cc3)nc2s1 | 0 | 0 | 0 | 0 | 0 | 7
COc1ccccc1C(C)NCC(=O)Nc1c(F)cccc1F (stereo not given) | 0 | 0 | 0 | 0 | 0 | 0
C=CCn1c(SCc2cccc3ccccc23)nnc1-c1cccnc1 | 0 | 0 | -6.4 | 0 | 0 | 0
CCCCn1nc2cc(C(=O)NCc3ccc(OC)cc3)ccc2c1OCC | 0 | 0 | -5.08 | 0 | 0 | 0
O=C(Cn1c(CO)nc2ccccc21)NCCc1ccccc1 | 0 | 7.3 | 0 | 0 | 0 | 0
Cc1ccc(CNC(=O)CSc2nc(=O)n3cccc(C)c3n2)cc1 | 0 | 0 | 0 | 0 | 0 | 0
Cc1ccc(-n2cc(CNCCc3cscn3)c(-c3ccc(F)cc3)n2)cc1 | 0 | 0 | 0 | 0 | 0 | 0
O=C(COc1ccccc1C(=O)NCC1CCCO1)Nc1ccc(Br)cc1 (stereo not given) | 0 | 0 | 0 | 0 | 0 | 0
Cc1ccccc1NC(=O)COC(=O)c1c(-c2ccccc2)noc1C | - | - | - | - | 0 | -
O=c1c(-c2nn[nH]n2)coc2ccc(Cl)cc12 | 0 | 0 | 0 | 0 | 0 | 0
O=C(Nc1nnc(-c2ccccc2)o1)c1ccc(Cl)cc1 | 0 | 0 | 0 | 11 | 0 | 0
CCOc1ccc(C(=O)C(CCC(CN(C)C)C(=O)c2ccc(OCC)cc2)CN(C)C)cc1 (stereo not given) | 0 | 0 | 0 | 8 | 0 | 0
COc1ccc(CNc2nc3ccccc3n2CCN2CCCCC2)cc1 | 0 | 0 | 0 | 0 | 0 | 0
Cc1cc(C(=O)COc2ccc(F)cc2Br)c(C)n1C1CC1 | - | - | - | - | 0 | -
COc1ccc(C(=O)CC(=O)C(=O)Nc2ccc(Cl)cc2)cc1 | 0 | 13 | 0 | 0 | 0 | 0
CC(C)N(C(=O)Cn1cc(S(=O)(=O)CC(=O)NCc2ccc(F)cc2)c2ccccc21)C(C)C | 0 | 0 | 0 | 0 | 0 | 0
COc1cc(NC(=O)COc2cc3oc(=O)cc(C)c3cc2Cl)cc(OC)c1OC | 0 | 0 | 0 | 0 | 0 | 0
CC(NCC(O)COC1CCC(C(C)(C)C)CC1)c1ccccc1 (stereo not given) | 0 | 0 | -8.6 | 0 | 0 | 0
CCn1cc(C(=O)Nc2ccc(C)cc2[N+](=O)[O-])c(C)n1 | 0 | 0 | 0 | 0 | 0 | 0
Cc1[nH]c2ccccc2c1C(=O)C(=O)NCc1ccncc1 | 0 | 0 | 0 | 0 | 0 | 0
O=[N+]([O-])c1ccc(Nc2nc(NCCO)nc(N3CCCC3)n2)cc1 | 0 | 0 | 0 | 0 | 0 | 0
O=C(c1ccc(Cl)c(Cl)c1)N1CCC(=O)N(C(COCc2ccccc2)Cc2ccccc2)CC1 (stereo not given) | 0 | 0 | 0 | 0 | 0 | 0
FC(F)(F)c1cc(-c2ccccn2)nc2cc(-c3ccccc3)nn12 | 0 | 0 | 0 | 0 | 0 | 0
COc1ccc(OC)c(CCNC(=O)CCc2cn(C)c3ccccc23)c1 | 0 | 0 | -5.6 | 0 | 0 | 0
SMILES | KCNK9 inh | hERG rescue | Kir21 block | KCNQ1 act | KCNK3 block | KCNQ1 inh
CN(CC(=O)Nc1sccc1C(N)=O)S(=O)(=O)c1ccc(Cl)cc1 | - | - | - | - | 0 | -
CSc1ccc(/C=N/n2c(Cc3ccc(Br)cc3)n[nH]c2=S)cc1 | 0 | 154.6 | 0 | 0 | 0 | 0
CCC(C)Sc1ccc([C@@H]2[C@@H]3C(=O)N(CC)C(=O)[C@@H]3[C@]3(C(=O)OC)CCCCN23)cc1 (stereo not given in full) | - | - | - | - | 0 | -
O=C(NCc1ccccc1)C1CC(=O)N(C2CCCCC2)C1 (stereo not given) | 0 | 0 | 0 | 0 | 0 | 0
CC1CC(C)CN(CCCSc2ccccc2)C1 (stereo not given) | 0 | 0 | 0 | 0 | 0 | 0
Cc1nc(SCC(=O)NCCc2ccc(Cl)cc2)nc(C)c1C | 0 | 0 | -5 | 0 | 0 | 0
COc1ccccc1NC(C)C(=O)N/N=C/c1ccccc1OCc1cccc(Br)c1 (stereo not given) | -7.3 | 0 | 0 | 0 | 0 | 0
O=C(Cc1ccccc1)Nc1ccccc1Sc1ccccc1 | 0 | 0 | -9.2 | 0 | 0 | 0
Cc1ccc(N(C(=O)c2csnn2)C(C(=O)NCc2ccccc2)c2ccccn2)cc1 (stereo not given) | 0 | 0 | 0 | 0 | 0 | 0
COc1ccc(C(C)NCCC(c2ccc(OC(C)C)cc2)c2ccccc2OC)cc1 (stereo not given) | 0 | 0 | -6.6 | 0 | 0 | 6
OCCN(CCO)c1ccc(C(c2ccc(Cl)cc2)c2ccc(N(CCO)CCO)cc2Cl)c(Cl)c1 | 0 | 0 | 0 | 8 | 0 | 0
COc1cc(/C=C2\C(=O)N(C)C(=S)N2C)ccc1O | 0 | 0 | 0 | 15 | 0 | 0
Cc1ccccc1NC(=O)C(=O)NNC(=O)COc1ccc2ccccc2c1 | 0 | 28.7 | 0 | 49 | 0 | 0
Nc1nc(-c2ccc([N+](=O)[O-])cc2)cc(=O)[nH]1 | - | - | - | - | 0 | -
Cc1cccc2sc(NC(=O)c3ccc(OCC4CCCO4)cc3)nc12 (stereo not given) | 0 | 6.5 | 0 | 0 | 0 | 0
O=S(=O)(c1ccc(Cl)c(Cl)c1)c1snnc1-c1ccccc1 | 0 | 0 | -4.25 | 0 | 0 | 0
Cc1onc(-c2ccccc2)c1C(=O)NC(=S)Nc1sc2c(c1C#N)CCCC2 | 0 | 16 | 0 | 8 | 0 | 0
O=C(CCN1CCc2ccccc2C(c2ccccc2)C1)c1ccc2c(c1)OCCO2 (stereo not given) | 0 | 0 | 0 | 0 | 0 | 11
Cc1c(C(=O)N/N=C/c2cccnc2)nnn1-c1nonc1N | 0 | 0 | 0 | 0 | 0 | 0
COc1cc2ccc3c(CCN(C)C)cc(OC)c(OC)c3c2cc1OC | 0 | 0 | 0 | 0 | 0 | 0
Cc1ccc(CN2CCSc3ccc(C(=O)NCc4ccco4)cc32)cc1 | -7.1 | 0 | 0 | 0 | 0 | 0
Cc1cc(S(=O)(=O)NCCCN2CCOCC2)c(Cl)cc1Cl | 0 | 0 | 0 | 0 | 0 | 0
Brc1cc2c(cc1-c1nc3ccccc3s1)OCO2 | -7.12 | 0 | 0 | 0 | 0 | 0
CCN(CC)CC(=O)Nc1sc(C)cc1C(=O)c1ccccc1 | 0 | 0 | 0 | 0 | 0 | 0
CC(NCc1cc(Br)ccc1OCC(=O)NCc1ccccc1)c1ccccc1 (stereo not given) | 0 | 0 | -15.5 | 0 | 0 | 6
O=c1c2ccccc2sn1-c1ccccc1 | 0 | 6.5 | 0 | 0 | 0 | 0
CN(C)CCCNC(=O)C[C@H]1C[C@H](C(=O)N2CCOCC2)[C@@]2(C)c3[nH]c4cc(CCC(=O)N(C)C)ccc4c3CCN2C1=O | - | - | - | - | 0 | -
O=C(Nc1ccc(C(=O)N2CCCC2)cc1)c1ccc(F)cc1Cl | 0 | 0 | 0 | 0 | 0 | 0
